Reference: ChEMBL document CHEMBL4334446, “Evaluating the effects of fluorine on biological properties and metabolic stability of some antitubulin 3-substituted 7-phenyl-pyrroloquinolinones” (Eur J Med Chem, 2019)

Test system: B16-BL6
Experiment: Antitumour activity against mouse B16-BL6 cells allografted in C57BL/6 mouse assessed as reduction in tumor mass at 30 mg/kg, ip administrated every other day relative to control
Assay type: functional
Summary of the method: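 Six-week-old male C57BL/6 mice received BL6-B16 murine melanoma cells subcutaneously in the dorsolateral flank, suspended in PBS. Once tumors reached about 100 mm³, the mice were randomised and dosed intraperitoneally every other day, with the drug dissolved in DMSO; controls received DMSO vehicle. Tumors were measured in two dimensions, V=(D x d²)/2, and weighed at the end. Five mice per group; mean ± SEM.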

COc1ccc(/C=C\c2cc(OC)c(OC)c(OC)c2)cc1OP(=O)(O)O [FOSBRETABULIN DISODIUM] gave an inhibition in vivo at 30 mg/kg of 31.3%.
